Results reported in ChEMBL document CHEMBL1157665, “Novel 4-thiazolidinone derivatives as potential antifungal and antibacterial drugs” (2010).
In brackets after ≈: the same amount, converted by molar mass.

Key:
Penicillium ochrochloron [1] = experiment: Antifungal activity against Penicillium ochrochloron ATCC 9112 after 72 hrs by serial dilution method; format: functional; conditions: ATCC 9112, 72 h
How it was run: (§1)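 Fungi were kept on malt agar at 4 °C and sub-cultured monthly. Spores were washed off the agar with sterile 0.85% saline containing 0.1% Tween 80 (v/v). Modified microdilution in 96-well plates. MIC is the lowest concentration with no visible growth under the binocular microscope. Inoculum checked on malt agar for contamination and validity.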

Micrococcus flavus [2] = experiment: Antibacterial activity against Micrococcus flavus ATCC 10240 after 24 hrs; format: functional; conditions: ATCC 10240, 24 h
How it was run: (§2)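 Broth microdilution MIC in 96-well plates. Compounds in LB broth with bacterial inoculum of 1.0 × 10^4 cfu per well, from suspensions adjusted with sterile saline to 1.0 × 10⁵ CFU/ml. Incubated 24 h at […] as printed. MIC taken as the lowest concentration with no visible growth under the binocular microscope. OD at 655 nm also read against blank. Streptomycin and ampicillin as positive controls. Duplicate, repeated three times.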

Aspergillus niger [3] = experiment: Antifungal activity against Aspergillus niger ATCC 6275 after 72 hrs by serial sub-cultivation method; format: functional; conditions: ATCC 6275, 72 h
How it was run: (§3)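 MFC was found by serial sub-cultivation of 2 µl into plates holding 100 µl broth per well, then incubation 72 h at 28 °C. MFC is the lowest concentration with no visible growth, taken as 99.5% killing of the original inoculum. Spore inocula came from malt agar cultures washed with 0.85% saline and 0.1% Tween 80.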

Bacillus cereus [4] = experiment: Antibacterial activity against Bacillus cereus clinical isolate after 24 hrs; format: functional; how it was run: as §2
Aspergillus flavus [5] = experiment: Antifungal activity against Aspergillus flavus ATCC 9643 after 72 hrs by serial dilution method; format: functional; conditions: ATCC 9643, 72 h; how it was run: as §1
Staphylococcus aureus [6] = experiment: Antibacterial activity against Staphylococcus aureus ATCC 6538 after 72 hrs by serial sub-cultivation method; format: functional; conditions: ATCC 6538, 72 h
How it was run: (§4)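 MBC was found by serial sub-cultivation of 2 µl from the MIC wells into plates holding 100 µl broth per well, then incubation for 72 h. MBC is the lowest concentration with no visible growth, i.e. 99.5% killing of the original inoculum. Bacterial inoculum was 1.0 × 10^4 cfu per well in LB broth. Duplicate, repeated three times.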

Talaromyces funiculosus [7] = experiment: Antifungal activity against Penicillium funiculosum ATCC 36839 after 72 hrs by serial sub-cultivation method; format: functional; conditions: ATCC 36839, 72 h; how it was run: as §3
Micrococcus flavus [8] = experiment: Antibacterial activity against Micrococcus flavus ATCC 10240 after 72 hrs by serial sub-cultivation method; format: functional; conditions: ATCC 10240, 72 h; how it was run: as §4
Escherichia coli [9] = experiment: Antibacterial activity against Escherichia coli ATCC 35210 after 72 hrs by serial sub-cultivation method; format: functional; conditions: ATCC 35210, 72 h; how it was run: as §4
Aspergillus fumigatus [10] = experiment: Antifungal activity against Aspergillus fumigatus plant isolate after 72 hrs by serial dilution method
Listeria monocytogenes [11] = experiment: Antibacterial activity against Listeria monocytogenes NCTC 7973 after 24 hrs; format: functional; conditions: NCTC 7973, 24 h; how it was run: as §2
Aspergillus fumigatus [12] = experiment: Antifungal activity against Aspergillus fumigatus plant isolate after 72 hrs by serial sub-cultivation method
Proteus mirabilis [13] = experiment: Antibacterial activity against Proteus mirabilis after 72 hrs by serial sub-cultivation method; format: functional; how it was run: as §4
Aspergillus flavus [14] = experiment: Antifungal activity against Aspergillus flavus ATCC 9643 after 72 hrs by serial sub-cultivation method; format: functional; conditions: ATCC 9643, 72 h; how it was run: as §3
Aspergillus versicolor [15] = experiment: Antifungal activity against Aspergillus versicolor ATCC 11730 after 72 hrs by serial sub-cultivation method; format: functional; conditions: ATCC 11730, 72 h; how it was run: as §3
Pseudomonas aeruginosa [16] = experiment: Antibacterial activity against Pseudomonas aeruginosa ATCC 27853 after 24 hrs; format: functional; conditions: ATCC 27853, 24 h; how it was run: as §2
Staphylococcus aureus [17] = experiment: Antibacterial activity against Staphylococcus aureus ATCC 6538 after 24 hrs; format: functional; conditions: ATCC 6538, 24 h; how it was run: as §2
Bacillus cereus [18] = experiment: Antibacterial activity against Bacillus cereus clinical isolate after 72 hrs by serial sub-cultivation method; format: functional; how it was run: as §4
Salmonella typhimurium [19] = experiment: Antibacterial activity against Salmonella Typhimurium ATCC 13311 after 72 hrs by serial sub-cultivation method; format: functional, Salmonella enterica subsp. enterica serovar Typhimurium; conditions: Salmonella enterica, ATCC 13311, 72 h; how it was run: as §4
Fulvia fulva [20] = experiment: Antifungal activity against Fulvia fulva TK 5318 after 72 hrs by serial dilution method; format: functional; conditions: TK 5318, 72 h; how it was run: as §1
Listeria monocytogenes [21] = experiment: Antibacterial activity against Listeria monocytogenes NCTC 7973 after 72 hrs by serial sub-cultivation method; format: functional; conditions: NCTC 7973, 72 h; how it was run: as §4
Penicillium ochrochloron [22] = experiment: Antifungal activity against Penicillium ochrochloron ATCC 9112 after 72 hrs by serial sub-cultivation method; format: functional; conditions: ATCC 9112, 72 h; how it was run: as §3
Fulvia fulva [23] = experiment: Antifungal activity against Fulvia fulva TK 5318 after 72 hrs by serial sub-cultivation method; format: functional; conditions: TK 5318, 72 h; how it was run: as §3
Aspergillus niger [24] = experiment: Antifungal activity against Aspergillus niger ATCC 6275 after 72 hrs by serial dilution method; format: functional; conditions: ATCC 6275, 72 h; how it was run: as §1
Escherichia coli [25] = experiment: Antibacterial activity against Escherichia coli ATCC 35210 after 24 hrs; format: functional; conditions: ATCC 35210, 24 h; how it was run: as §2
Trichoderma viride [26] = experiment: Antifungal activity against Trichoderma viride IAM 5061 after 72 hrs by serial dilution method; format: functional; conditions: IAM 5061, 72 h; how it was run: as §1
Trichoderma viride [27] = experiment: Antifungal activity against Trichoderma viride IAM 5061 after 72 hrs by serial sub-cultivation method; format: functional; conditions: IAM 5061, 72 h; how it was run: as §3
Aspergillus versicolor [28] = experiment: Antifungal activity against Aspergillus versicolor ATCC 11730 after 72 hrs by serial dilution method; format: functional; conditions: ATCC 11730, 72 h; how it was run: as §1
Pseudomonas aeruginosa [29] = experiment: Antibacterial activity against Pseudomonas aeruginosa ATCC 27853 after 72 hrs by serial sub-cultivation method; format: functional; conditions: ATCC 27853, 72 h; how it was run: as §4
Proteus mirabilis [30] = experiment: Antibacterial activity against Proteus mirabilis after 24 hrs; format: functional; how it was run: as §2
Salmonella typhimurium [31] = experiment: Antibacterial activity against Salmonella Typhimurium ATCC 13311 after 24 hrs; format: functional, Salmonella enterica subsp. enterica serovar Typhimurium; conditions: Salmonella enterica, ATCC 13311, 24 h; how it was run: as §2
Talaromyces funiculosus [32] = experiment: Antifungal activity against Penicillium funiculosum ATCC 36839 after 72 hrs by serial dilution method; format: functional; conditions: ATCC 36839, 72 h; how it was run: as §1

Row | SMILES | MIC (Penicillium ochrochloron [1]) [µM] | MIC (Micrococcus flavus [2]) [µM] | MFC (Aspergillus niger [3]) [µM] | MIC (Bacillus cereus [4]) [µM] | MIC (Aspergillus flavus [5]) [µM] | MBC (Staphylococcus aureus [6]) [µM] | MFC (Talaromyces funiculosus [7]) [µM] | MBC (Micrococcus flavus [8]) [µM] | MBC (Escherichia coli [9]) [µM] | MIC (Aspergillus fumigatus [10]) [µM] | MIC (Listeria monocytogenes [11]) [µM] | MFC (Aspergillus fumigatus [12]) [µM] | MBC (Proteus mirabilis [13]) [µM] | MFC (Aspergillus flavus [14]) [µM] | MFC (Aspergillus versicolor [15]) [µM] | MIC (Pseudomonas aeruginosa [16]) [µM] | MIC (Staphylococcus aureus [17]) [µM] | MBC (Bacillus cereus [18]) [µM] | MBC (Salmonella typhimurium [19]) [µM] | MIC (Fulvia fulva [20]) [µM] | further results
1 | O=C1CS/C(=N/c2nc(C34CC5CC(CC(C5)C3)C4)cs2)N1 | 6 (≈ 2 µg/mL) | 23.8 (≈ 7.94 µg/mL) | 23.8 (≈ 7.94 µg/mL) | 17.9 (≈ 5.97 µg/mL) | 17.9 (≈ 5.97 µg/mL) | 47.6 (≈ 15.9 µg/mL) | 23.8 (≈ 7.94 µg/mL) | 47.6 (≈ 15.9 µg/mL) | 47.6 (≈ 15.9 µg/mL) | 11.9 (≈ 3.97 µg/mL) | 23.8 (≈ 7.94 µg/mL) | 23.8 (≈ 7.94 µg/mL) | 71.7 (≈ 23.9 µg/mL) | 23.8 (≈ 7.94 µg/mL) | 33.5 (≈ 11.2 µg/mL) | 17.9 (≈ 5.97 µg/mL) | 23.8 (≈ 7.94 µg/mL) | 23.8 (≈ 7.94 µg/mL) | 47.6 (≈ 15.9 µg/mL) | 6 (≈ 2 µg/mL) | MBC (Listeria monocytogenes [21]): 47.6 µM (≈ 15.9 µg/mL); MFC (Penicillium ochrochloron [22]): 23.8 µM (≈ 7.94 µg/mL); MFC (Fulvia fulva [23]): 11.9 µM (≈ 3.97 µg/mL); MIC (Aspergillus niger [24]): 11.9 µM (≈ 3.97 µg/mL); MIC (Escherichia coli [25]): 23.8 µM (≈ 7.94 µg/mL); MIC (Trichoderma viride [26]): 11.9 µM (≈ 3.97 µg/mL); MFC (Trichoderma viride [27]): 23.8 µM (≈ 7.94 µg/mL); MIC (Aspergillus versicolor [28]): 23.8 µM (≈ 7.94 µg/mL); MBC (Pseudomonas aeruginosa [29]): 47.6 µM (≈ 15.9 µg/mL); MIC (Proteus mirabilis [30]): 47.6 µM (≈ 15.9 µg/mL); MIC (Salmonella typhimurium [31]): 23.8 µM (≈ 7.94 µg/mL); MIC (Talaromyces funiculosus [32]): 17.9 µM (≈ 5.97 µg/mL)
2 | O=C1N/C(=N/c2nc(C34CC5CC(CC(C5)C3)C4)cs2)S/C1=C\c1ccc([N+](=O)[O-])cc1 | 16.1 (≈ 7.51 µg/mL) | 21.5 (≈ 10 µg/mL) | 21.5 (≈ 10 µg/mL) | 21.5 (≈ 10 µg/mL) | 16.1 (≈ 7.51 µg/mL) | 43 (≈ 20.1 µg/mL) | 21.5 (≈ 10 µg/mL) | 21.5 (≈ 10 µg/mL) | 43 (≈ 20.1 µg/mL) | 16.1 (≈ 7.51 µg/mL) | 21.5 (≈ 10 µg/mL) | 21.5 (≈ 10 µg/mL) | 64.5 (≈ 30.1 µg/mL) | 21.5 (≈ 10 µg/mL) | 21.5 (≈ 10 µg/mL) | 21.5 (≈ 10 µg/mL) | 16.1 (≈ 7.51 µg/mL) | 21.5 (≈ 10 µg/mL) | 21.5 (≈ 10 µg/mL) | 16.1 (≈ 7.51 µg/mL) | MBC (Listeria monocytogenes [21]): 43 µM (≈ 20.1 µg/mL); MFC (Penicillium ochrochloron [22]): 21.5 µM (≈ 10 µg/mL); MFC (Fulvia fulva [23]): 21.5 µM (≈ 10 µg/mL); MIC (Aspergillus niger [24]): 10.8 µM (≈ 5.04 µg/mL); MIC (Escherichia coli [25]): 21.5 µM (≈ 10 µg/mL); MIC (Trichoderma viride [26]): 10.8 µM (≈ 5.04 µg/mL); MFC (Trichoderma viride [27]): 21.5 µM (≈ 10 µg/mL); MIC (Aspergillus versicolor [28]): 16.1 µM (≈ 7.51 µg/mL); MBC (Pseudomonas aeruginosa [29]): 43 µM (≈ 20.1 µg/mL); MIC (Proteus mirabilis [30]): 43 µM (≈ 20.1 µg/mL); MIC (Salmonella typhimurium [31]): 21.5 µM (≈ 10 µg/mL); MIC (Talaromyces funiculosus [32]): 21.5 µM (≈ 10 µg/mL)
3 | O=C1N/C(=N/c2nc(C34CC5CC(CC(C5)C3)C4)cs2)S/C1=C\c1cccc([N+](=O)[O-])c1 | 10.8 (≈ 5.04 µg/mL) | 21.5 (≈ 10 µg/mL) | 21.5 (≈ 10 µg/mL) | 16.1 (≈ 7.51 µg/mL) | 16.1 (≈ 7.51 µg/mL) | 43 (≈ 20.1 µg/mL) | 21.5 (≈ 10 µg/mL) | 43 (≈ 20.1 µg/mL) | 21.5 (≈ 10 µg/mL) | 16.1 (≈ 7.51 µg/mL) | 21.5 (≈ 10 µg/mL) | 21.5 (≈ 10 µg/mL) | 64.5 (≈ 30.1 µg/mL) | 21.5 (≈ 10 µg/mL) | 21.5 (≈ 10 µg/mL) | 21.5 (≈ 10 µg/mL) | 21.5 (≈ 10 µg/mL) | 21.5 (≈ 10 µg/mL) | 21.5 (≈ 10 µg/mL) | 10.8 (≈ 5.04 µg/mL) | MBC (Listeria monocytogenes [21]): 43 µM (≈ 20.1 µg/mL); MFC (Penicillium ochrochloron [22]): 21.5 µM (≈ 10 µg/mL); MFC (Fulvia fulva [23]): 16.1 µM (≈ 7.51 µg/mL); MIC (Aspergillus niger [24]): 10.8 µM (≈ 5.04 µg/mL); MIC (Escherichia coli [25]): 21.5 µM (≈ 10 µg/mL); MIC (Trichoderma viride [26]): 5.4 µM (≈ 2.52 µg/mL); MFC (Trichoderma viride [27]): 10.8 µM (≈ 5.04 µg/mL); MIC (Aspergillus versicolor [28]): 16.1 µM (≈ 7.51 µg/mL); MBC (Pseudomonas aeruginosa [29]): 43 µM (≈ 20.1 µg/mL); MIC (Proteus mirabilis [30]): 43 µM (≈ 20.1 µg/mL); MIC (Salmonella typhimurium [31]): 10.8 µM (≈ 5.04 µg/mL); MIC (Talaromyces funiculosus [32]): 10.8 µM (≈ 5.04 µg/mL)
